Experimental findings from ChEMBL document CHEMBL1143709, “Human and rat monoamine oxidase-A are differentially inhibited by (S)-4-alkylthioamphetamine derivatives: insights from molecular modeling studies” (Bioorg Med Chem, 2007) are described below.

One may read the Ki as the dissociation constant of the complex between target and ligand, obtained from inhibition or displacement.

In assay [1] the target is T1, Amine oxidase [flavin-containing] A (Rattus norvegicus, UniProt P21396).
T1 sequence (P21396 whole entry): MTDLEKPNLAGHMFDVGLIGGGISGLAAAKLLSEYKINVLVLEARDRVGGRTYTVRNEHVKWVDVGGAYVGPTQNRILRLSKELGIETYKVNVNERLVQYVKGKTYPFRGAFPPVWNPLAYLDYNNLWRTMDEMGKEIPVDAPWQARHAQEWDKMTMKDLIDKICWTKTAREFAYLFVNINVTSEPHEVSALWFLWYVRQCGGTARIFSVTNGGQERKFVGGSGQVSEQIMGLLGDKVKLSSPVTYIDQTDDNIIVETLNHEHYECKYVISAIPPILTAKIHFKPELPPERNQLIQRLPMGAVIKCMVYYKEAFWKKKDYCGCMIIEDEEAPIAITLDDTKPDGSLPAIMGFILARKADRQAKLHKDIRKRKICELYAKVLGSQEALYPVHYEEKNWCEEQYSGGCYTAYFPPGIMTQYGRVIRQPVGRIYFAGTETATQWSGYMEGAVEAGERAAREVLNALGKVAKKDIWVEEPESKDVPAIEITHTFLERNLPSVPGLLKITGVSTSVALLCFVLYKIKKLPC
Kind of assay: Inhibition of rat brain MAOA. In short, it runs like this: (§1)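 Enzyme was a crude brain mitochondrial suspension from male Sprague–Dawley rats (180–220 g). Substrates were 5-HT 100 μM for MAO-A and DMAPEA 5 μM for MAO-B. Substrates and metabolites were measured by C18 reverse-phase HPLC with electrochemical detection. IC50 was taken from % inhibition versus -log concentration, at least two experiments in triplicate, mean ± SD. Ki came from Cheng-Prusoff.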

The target in assay [2] is T2, Amine oxidase [flavin-containing] A (Homo sapiens, UniProt P21397).
T2 sequence (P21397 whole entry): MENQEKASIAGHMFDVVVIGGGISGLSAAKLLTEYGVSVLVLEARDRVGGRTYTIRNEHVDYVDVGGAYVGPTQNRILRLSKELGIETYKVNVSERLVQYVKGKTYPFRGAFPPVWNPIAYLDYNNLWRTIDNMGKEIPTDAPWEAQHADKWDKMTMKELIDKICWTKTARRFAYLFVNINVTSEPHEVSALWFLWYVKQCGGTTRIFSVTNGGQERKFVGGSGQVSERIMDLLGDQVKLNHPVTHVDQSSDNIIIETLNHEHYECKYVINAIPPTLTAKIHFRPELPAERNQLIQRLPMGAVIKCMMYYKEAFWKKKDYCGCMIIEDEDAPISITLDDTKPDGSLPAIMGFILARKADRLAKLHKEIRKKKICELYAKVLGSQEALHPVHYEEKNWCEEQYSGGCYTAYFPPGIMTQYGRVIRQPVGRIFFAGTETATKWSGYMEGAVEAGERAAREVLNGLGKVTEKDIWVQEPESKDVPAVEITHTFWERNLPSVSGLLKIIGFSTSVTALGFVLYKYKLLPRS
Kind of assay: Inhibition of human recombinant MAOA expressed in Pichia pastoris. In short, it runs like this: (§2)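 Purified recombinant enzyme desalted on Sephadex G-25 into 50 mM potassium phosphate pH 7.5 with 0.8% β-octyl-glucoside. Activity was read spectrophotometrically with and without inhibitor in 50 mM HEPES pH 7.5 with 0.5% reduced Triton X-100 at 25°C. Substrates were kynuramine for MAO-A and benzylamine for MAO-B.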

Assay [3] concerns the target T3, Amine oxidase [flavin-containing] B (Rattus norvegicus, UniProt P19643).
T3 sequence (P19643 whole entry): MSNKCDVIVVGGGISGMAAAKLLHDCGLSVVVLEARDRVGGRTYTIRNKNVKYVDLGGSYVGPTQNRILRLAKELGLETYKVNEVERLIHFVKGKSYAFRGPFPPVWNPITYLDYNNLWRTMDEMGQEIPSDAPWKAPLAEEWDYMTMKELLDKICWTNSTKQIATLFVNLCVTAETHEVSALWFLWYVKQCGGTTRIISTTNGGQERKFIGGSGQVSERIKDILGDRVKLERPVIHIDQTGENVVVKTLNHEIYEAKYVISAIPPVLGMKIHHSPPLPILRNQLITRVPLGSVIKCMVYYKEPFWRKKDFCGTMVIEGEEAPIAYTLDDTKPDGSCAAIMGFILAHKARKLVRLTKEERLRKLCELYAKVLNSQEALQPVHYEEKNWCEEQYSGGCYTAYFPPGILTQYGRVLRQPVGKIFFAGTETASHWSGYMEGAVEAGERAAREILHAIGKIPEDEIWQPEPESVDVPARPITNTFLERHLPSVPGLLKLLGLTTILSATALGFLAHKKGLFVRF
In words: Inhibition of rat brain MAOB. In outline: as §1

For assay [4], the target named is T4, Amine oxidase [flavin-containing] B (Homo sapiens, UniProt P27338).
T4 sequence (P27338 whole entry): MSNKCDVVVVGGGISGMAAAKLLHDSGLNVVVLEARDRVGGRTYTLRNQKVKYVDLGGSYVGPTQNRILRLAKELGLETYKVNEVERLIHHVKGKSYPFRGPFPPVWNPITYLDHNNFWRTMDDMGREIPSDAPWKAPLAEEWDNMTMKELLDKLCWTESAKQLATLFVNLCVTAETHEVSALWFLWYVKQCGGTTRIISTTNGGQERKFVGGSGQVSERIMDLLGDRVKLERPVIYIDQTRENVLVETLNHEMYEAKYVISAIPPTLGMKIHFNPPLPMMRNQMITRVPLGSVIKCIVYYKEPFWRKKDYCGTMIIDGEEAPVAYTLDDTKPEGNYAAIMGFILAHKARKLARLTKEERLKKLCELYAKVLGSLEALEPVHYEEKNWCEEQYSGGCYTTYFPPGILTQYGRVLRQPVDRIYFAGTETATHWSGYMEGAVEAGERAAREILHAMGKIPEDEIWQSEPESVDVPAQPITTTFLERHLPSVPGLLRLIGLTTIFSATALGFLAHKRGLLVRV
In words: Inhibition of human recombinant MAOB expressed in Pichia pastoris. In outline: as §2

Consider `CCCSc1ccc(C[C@H](C)N)cc1`, for which the Ki in assay [1] was determined as 115 nM; in assay [2], 30 nM; in assay [3] it was 15000 µM; in assay [4], 14 µM.
For `CCSc1ccc(C[C@H](C)N)cc1`, the inhibition constant (Ki) in assay [1] was 54 nM; in assay [2] it was 75 nM; in assay [3] it was above 100 µM; in assay [4], above 100 µM.
For `CCCCSc1ccc(C[C@H](C)N)cc1`, the Ki in assay [1] amounted to 392 nM; in assay [2], 22 nM; in assay [3] it was 8.92 µM; in assay [4], 4.58 µM.
Turning to `CSc1ccc(C[C@H](C)N)cc1`, the Ki is 245 nM in assay [1], 133 nM in assay [2] and above 100 µM in assay [3].
